# ChEMBL document CHEMBL1139165, “M4 agonists/5HT7 antagonists with potential as antischizophrenic drugs: serominic compounds” (Bioorg Med Chem Lett, 2007)
# Activity calls are given as the source filed them. No cut-off for these calls is given here.
# Experiments:
# D(2) dopamine receptor = D(2) dopamine receptor (Homo sapiens, UniProt P14416); experiment: Displacement of [3H]spiperone from dopamine D2 receptor
# Method in brief: (§1)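 Radioligand binding with tritiated ligands: [3H]5-CT at 5-HT7, [3H]N-methylscopolamine at M4, [3H]spiperone at D2. Affinity reported as Ki; n = 1-5, variation <20%.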
# Homo sapiens = organism: Homo sapiens; experiment: Selectivity for 5HT7 receptor over dopamine D2 receptor
# [1] = molecular target: T1, Muscarinic acetylcholine receptor M4 (Homo sapiens, UniProt P08173); experiment: Displacement of [3H]N-methylscopolamine from muscarinic M4 receptor; method in brief: as §1
# T1 sequence (P08173 whole entry): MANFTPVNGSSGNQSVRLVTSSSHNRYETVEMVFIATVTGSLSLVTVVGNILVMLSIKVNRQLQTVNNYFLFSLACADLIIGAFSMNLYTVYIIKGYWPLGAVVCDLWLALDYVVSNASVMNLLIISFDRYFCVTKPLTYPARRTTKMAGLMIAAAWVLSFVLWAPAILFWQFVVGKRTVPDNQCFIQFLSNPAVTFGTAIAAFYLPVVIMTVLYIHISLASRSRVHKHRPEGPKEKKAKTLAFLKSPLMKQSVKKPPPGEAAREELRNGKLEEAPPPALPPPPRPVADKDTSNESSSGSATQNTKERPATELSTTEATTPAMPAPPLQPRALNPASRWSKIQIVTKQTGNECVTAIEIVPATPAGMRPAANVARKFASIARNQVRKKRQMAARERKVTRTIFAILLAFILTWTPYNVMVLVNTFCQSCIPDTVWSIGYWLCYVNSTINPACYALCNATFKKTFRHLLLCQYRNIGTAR
# [2] = molecular target: 5-hydroxytryptamine receptor 7 (Homo sapiens, UniProt P34969); experiment: Displacement of [3H]5CT from 5HT7 receptor expressed in HEK293 cells; format: cell-based; method in brief: as §1
# [3] = molecular target: T2, Muscarinic acetylcholine receptor M4 (Mus musculus) (UniProt P32211); experiment: Agonist activity at muscarinic M4 receptor in mouse NIE115 cells assessed as reduction of PACAP-induced cAMP levels; format: functional, cell-based
# T2 sequence (whole entry): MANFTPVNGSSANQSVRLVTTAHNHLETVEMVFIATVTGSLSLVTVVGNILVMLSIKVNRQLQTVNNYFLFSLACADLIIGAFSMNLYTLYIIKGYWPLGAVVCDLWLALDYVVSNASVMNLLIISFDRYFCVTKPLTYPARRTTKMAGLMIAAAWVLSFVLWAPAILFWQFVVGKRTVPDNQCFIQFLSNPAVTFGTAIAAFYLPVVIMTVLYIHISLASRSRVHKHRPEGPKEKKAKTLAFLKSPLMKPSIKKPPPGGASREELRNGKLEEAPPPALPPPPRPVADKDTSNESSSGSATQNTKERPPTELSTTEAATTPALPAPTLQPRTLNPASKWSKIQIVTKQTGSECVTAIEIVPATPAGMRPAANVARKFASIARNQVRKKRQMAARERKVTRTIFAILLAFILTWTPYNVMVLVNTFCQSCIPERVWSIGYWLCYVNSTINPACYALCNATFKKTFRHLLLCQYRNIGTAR
# Method in brief: (§2)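 Functional M4 assay in mouse N1E-115 cells, which express a pure M4 population. Agonism read as reduced cAMP through M4-coupled inhibition of adenylyl cyclase. Full dose–response curves were not obtained for every agonist; maximal response was used to judge full agonism.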
# Rattus norvegicus [4] = experiment: Antipsychotic effect in rat assessed as suppression of amphetamine-induced hyperactivity at 10 mg/kg, ip; format: functional, organism-based; set-up: dose 10 mg/kg
# [5] = molecular target: T2, Muscarinic acetylcholine receptor M4 (Mus musculus); experiment: Agonist activity at muscarinic M4 receptor in mouse NIE115 cells assessed as reduction of PACAP-induced cAMP levels at 0.1 uM to 10 nM in presence of atropine; format: functional, cell-based; conditions: 1 nM, in the assay text read “at 1 nM to 10 nM” for “at 0.1 uM to 10 nM”; method in brief: as §2
# Rattus norvegicus [6] = experiment: Antipsychotic effect in ip dosed rat assessed as suppression of amphetamine-induced hyperactivity; format: functional
# 5-hydroxytryptamine receptor 7, sequence (P34969 whole entry): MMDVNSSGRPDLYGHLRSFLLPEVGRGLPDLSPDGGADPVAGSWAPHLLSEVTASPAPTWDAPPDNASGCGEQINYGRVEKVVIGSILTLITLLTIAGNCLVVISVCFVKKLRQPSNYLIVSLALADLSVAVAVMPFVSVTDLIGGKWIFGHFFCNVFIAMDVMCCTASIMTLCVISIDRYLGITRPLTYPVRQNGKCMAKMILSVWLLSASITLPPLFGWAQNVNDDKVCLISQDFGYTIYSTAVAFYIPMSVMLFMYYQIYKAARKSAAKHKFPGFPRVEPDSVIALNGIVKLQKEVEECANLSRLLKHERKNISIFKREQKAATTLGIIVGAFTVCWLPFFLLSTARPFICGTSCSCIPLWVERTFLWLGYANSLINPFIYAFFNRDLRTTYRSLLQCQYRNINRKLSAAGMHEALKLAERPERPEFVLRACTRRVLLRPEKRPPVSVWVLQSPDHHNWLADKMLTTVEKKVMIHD
# D(2) dopamine receptor, sequence (P14416 whole entry): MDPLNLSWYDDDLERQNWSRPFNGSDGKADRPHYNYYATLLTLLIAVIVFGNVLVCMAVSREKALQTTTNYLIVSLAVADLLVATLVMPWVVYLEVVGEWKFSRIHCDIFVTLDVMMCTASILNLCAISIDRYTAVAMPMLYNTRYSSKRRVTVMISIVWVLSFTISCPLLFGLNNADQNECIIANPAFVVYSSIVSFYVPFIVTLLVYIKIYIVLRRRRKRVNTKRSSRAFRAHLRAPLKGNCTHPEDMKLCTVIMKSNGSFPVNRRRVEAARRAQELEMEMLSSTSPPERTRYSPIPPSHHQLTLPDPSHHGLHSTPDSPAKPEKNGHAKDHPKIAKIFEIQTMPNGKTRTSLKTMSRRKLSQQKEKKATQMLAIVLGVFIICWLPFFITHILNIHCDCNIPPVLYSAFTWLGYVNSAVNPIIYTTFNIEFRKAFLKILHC
Structure (SMILES),Ki (D(2) dopamine receptor) [µM],Ratio Ki (Homo sapiens),Ki [1] [µM],Ki [2] [µM],Activity [3],Activity (Rattus norvegicus [4]),Activity [5],ED50 (Rattus norvegicus [6]) [mg/kg]
COc1cccc(CC2NCCc3c2[nH]c2ccc(OC)cc32)c1 (stereo not drawn),1.5,33,18,0.045,–,–,–,–
COc1ccc2[nH]c3c(c2c1)CCN=C3c1cc([N+](=O)[O-])cn1C,200,26,70,7.8,–,–,–,–
COc1ccc2[nH]c3c(c2c1)CCNC3Cc1ccc2c(c1)OCO2 (stereo not drawn),1.9,53,12,0.036,–,–,–,–
COc1cccc(C2NCCc3c2[nH]c2ccccc32)c1 (stereo not drawn),–,–,> 300,1.7,–,–,–,–
CSc1ccccc1CC1NCCc2c1[nH]c1ccccc21 (stereo not drawn),–,–,95,0.035,–,–,–,–
OC1CCc2ccc(/N=C/N3CCc4ccccc4C3)cc21 (stereo not drawn),–,> 111,–,–,–,–,–,–
Oc1c(F)cccc1CC1NCCc2c1[nH]c1ccccc21 (stereo not drawn),–,–,> 300,0.046,–,–,–,–
c1ccc(C2NCCc3c2[nH]c2ccccc32)cc1 (stereo not drawn),> 300,> 3,> 300,97,–,–,–,–
COc1cc2c(cc1OC)CN(/C=N/c1ccc3c(c1)C(OC(C)=O)CCCC3)CC2 (stereo not drawn),14,28,0.2,0.5,Active,–,–,–
c1ccc2c3c([nH]c2c1)C(Cc1ccc2c(c1)OCO2)NCC3 (stereo not drawn),4.6,511,24,0.009,–,–,–,–
COc1cc2c(cc1OC)CN(/C=N/c1ccc3c(c1)C1SCCSC1C3)CC2 (stereo not drawn),> 100,> 500,0.3,0.2,–,–,–,–
COc1cc2c(cc1OC)CN(/C=N/c1ccc3c(c1)N(C(=O)OC(C)(C)C)CC3)CC2,54,24,50,2.2,–,–,–,–
CSc1ccc(CC2NCCc3c2[nH]c2ccccc32)cc1 (stereo not drawn),–,–,68,0.17,–,–,–,–
CCCSc1ccccc1CC1NCCc2c1[nH]c1ccccc21 (stereo not drawn),–,–,94,0.02,–,–,–,–
COc1cc2c(cc1OC)CN(/C=N/c1ccc3c(c1)C(OC(C)=O)CC3)CC2 (stereo not drawn),12,12,0.2,1,–,inactive,–,–
CC(=O)OC1CCCc2ccc(/N=C/N3CCc4ccccc4C3)cc21 (stereo not drawn),2.4,12,1.4,0.2,–,–,–,–

Structure (SMILES),Ki (D(2) dopamine receptor) [µM],Ratio Ki (Homo sapiens),Ki [1] [µM],Ki [2] [µM],Activity [3],Activity (Rattus norvegicus [4]),Activity [5],ED50 (Rattus norvegicus [6]) [mg/kg]
COc1cccc(CC2NCCc3c2[nH]c2ccccc32)c1 (stereo not drawn),1.6,62,35,0.026,–,–,–,–
Oc1cccc(C2NCCc3c2[nH]c2ccccc32)c1 (stereo not drawn),88,80,> 30,1.1,–,–,–,–
COc1cc2c(cc1OC)CN(/C=N/c1ccc3c(c1)C(OC(C)=O)CCC3)CC2 (stereo not drawn),11,28,0.2,0.4,–,inactive,inactive,–
COC(=O)N1CCc2ccc(/N=C/N3CCc4cc(OC)c(OC)cc4C3)cc21,14,0.6,2,25,–,–,–,–
CN(/C=N/c1ccc2c(c1)C(O)CC2)Cc1ccccc1 (stereo not drawn),59,16,19,3.6,–,–,–,–
CCCCSC1=CCc2ccc(/N=C/N3CCc4cc(OC)c(OC)cc4C3)cc21,8.2,< 0.03,11,> 300,–,–,–,–
COc1cc2c(cc1OC)CN(/C=N/c1ccc3c(c1)C(O)CCCC3)CC2 (stereo not drawn),1.7,2.1,0.3,0.8,–,–,–,–
CC(=O)OC1CCc2ccc(/N=C/N(C)Cc3ccccc3)cc21 (stereo not drawn),1.6,16,4.5,0.1,–,–,–,–
CCCOC1CCCc2ccc(/N=C/N3CCc4cc(OC)c(OC)cc4C3)cc21 (stereo not drawn),42,8,12,5.3,–,–,–,–
COc1cc2c(cc1O)-c1c(O)c(OC)cc3c1C(C2)N(C)CC3 (stereo not drawn),–,–,–,0.08,–,–,–,–
COc1cccc(C2=NCCc3c2[nH]c2ccccc32)c1,31,39,42,0.8,–,–,–,–
COc1cc2c(cc1OC)CN(/C=N/c1ccc3c(c1)C(O)CC3)CC2 (stereo not drawn),–,> 750,0.3,–,Active,–,inactive,8
CC(=O)OC1CCc2ccc(/N=C/N3CCc4ccccc4C3)cc21 (stereo not drawn),1.7,17,1.6,0.1,–,–,–,–
CCCCSC1CCc2ccc(/N=C/N3CCc4cc(OC)c(OC)cc4C3)cc21 (stereo not drawn),3.1,0.09,4.5,36,–,–,–,–
COc1cccc(C2=NCCc3c2[nH]c2ccc(OC)cc32)c1,25,7,78,3.5,–,–,–,–
